{"source": "ChEMBL document CHEMBL2380292", "about": "“Discovery of SAR184841, a potent and long-lasting inhibitor of 11β-hydroxysteroid dehydrogenase type 1, active in a physiopathological animal model of T2D” (Bioorg Med Chem Lett, 2013)", "key": {"[1]": {"test": "Solubility of the compound in aqueous buffer up to pH 4.5", "assay_type": "physicochemical"}, "[2]": {"test": "Permeability across human Caco2 cells", "assay_type": "ADME, cell-based", "conditions": "Caco-2, read-out: permeability; call rule not given here", "method_in_brief": "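Permeability was measured with the compound alone and in the presence of the P-gp inhibitor elacridar, and expressed in 10^-7 cm/s.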"}, "Mus musculus [3]": {"test_system": "Mus musculus", "test": "Toxicity in C57Bl/6J mouse assessed as change in body weight at 1 to 10 mg/kg, po", "assay_type": "organism-based", "set-up": "dose 1-10 mg/kg, route oral", "conditions": "in vivo", "method_in_brief": "(§1)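 C57Bl/6J mice, 20 weeks old, kept on a high-fat/high-fructose diet (diet-induced obese), were dosed orally once daily for 4 weeks at 1, 3 or 10 mg/kg/day in methylcellulose-Tween 80 vehicle. Lean and obese vehicle-treated controls were included, with n = 9–10 per group. Food intake and body weight were followed. Plasma drug levels were taken at study end, about 22 h after the last dose.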"}, "[4]": {"test": "Cmax in rat plasma at 10 mg/kg, po", "assay_type": "ADME, organism-based", "set-up": "dose 10 mg/kg, route oral"}, "Mus musculus [5]": {"test_system": "Mus musculus", "test": "Ex vivo inhibition of 11beta-HSD1 in C57Bl/6J mouse subcutaneous fat at 3 mg/kg, po after 16 hrs", "assay_type": "functional", "method_in_brief": "(§2)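 Mice given a single oral dose as a suspension in Tween 80/0.6% methylcellulose (0.5/99.5, v/v) at 10 mL/kg. At 2 h or 16 h post-dose, animals were killed by cervical dislocation and 50 mg liver and 200 mg subcutaneous fat were taken for 11β-HSD1 activity. Reactions were stopped with HCl 1 N/methanol (1/1). 3H-cortisone and 3H-cortisol were quantified by HPLC with flow scintillation detection.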"}, "[6]": {"target": "11-beta-hydroxysteroid dehydrogenase 1 (Mus musculus, UniProt P50172)", "sequence (P50172 whole entry)": "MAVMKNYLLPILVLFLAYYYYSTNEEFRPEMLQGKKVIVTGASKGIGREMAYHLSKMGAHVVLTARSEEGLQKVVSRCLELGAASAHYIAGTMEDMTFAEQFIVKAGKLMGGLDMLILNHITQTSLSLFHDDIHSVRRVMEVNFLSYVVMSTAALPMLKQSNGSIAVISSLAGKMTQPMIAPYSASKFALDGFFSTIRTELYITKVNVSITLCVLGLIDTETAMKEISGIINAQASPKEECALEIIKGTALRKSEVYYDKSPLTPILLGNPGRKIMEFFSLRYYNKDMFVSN", "test": "Inhibition of mouse recombinant 11beta-HSD1 by scintillation proximity assay"}, "Cytochrome P450 3A4": {"target": "Cytochrome P450 3A4 (Homo sapiens, UniProt P08684)", "sequence (P08684 whole entry)": "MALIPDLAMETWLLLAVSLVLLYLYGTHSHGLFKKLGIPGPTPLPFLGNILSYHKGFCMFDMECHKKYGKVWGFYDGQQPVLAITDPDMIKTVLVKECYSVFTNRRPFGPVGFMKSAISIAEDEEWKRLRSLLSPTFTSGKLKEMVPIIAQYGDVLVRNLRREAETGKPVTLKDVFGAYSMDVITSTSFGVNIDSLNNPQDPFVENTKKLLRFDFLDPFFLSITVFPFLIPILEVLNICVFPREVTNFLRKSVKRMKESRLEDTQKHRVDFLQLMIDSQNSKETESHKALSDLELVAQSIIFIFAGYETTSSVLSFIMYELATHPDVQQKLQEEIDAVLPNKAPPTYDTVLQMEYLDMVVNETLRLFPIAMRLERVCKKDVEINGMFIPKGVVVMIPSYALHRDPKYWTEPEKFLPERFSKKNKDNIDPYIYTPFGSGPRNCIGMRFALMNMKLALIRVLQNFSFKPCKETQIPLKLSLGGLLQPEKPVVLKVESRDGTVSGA", "test": "Inhibition of CYP3A4 (unknown origin)", "assay_type": "ADME"}, "Mus musculus [7]": {"species_on_record": "Mus musculus", "test": "Toxicity in C57Bl/6J mouse assessed as HPA axis biomarker modification", "assay_type": "organism-based", "conditions": "in vivo"}, "Liver microsomes [8]": {"test_system": "Liver microsomes", "test": "Metabolic stability in rat liver microsomes", "assay_type": "ADME, Microsome"}, "Xenopus laevis": {"species_on_record": "Xenopus laevis", "test": "Toxicity in Xenopus laevis by teratogenicity assay", "assay_type": "organism-based", "conditions": "in vivo"}, "Mus musculus [9]": {"test_system": "Mus musculus", "test": "Antidiabetic activity in diet induced obese C57Bl/6J mouse assessed as plasma cholesterol level at 10 mg/kg, po qd administered for 4 weeks (reference value: 154.3 +/- 8.6 mg/dL)", "assay_type": "functional"}, "Mus musculus [10]": {"test_system": "Mus musculus", "test": "Antidiabetic activity in diet induced obese C57Bl/6J mouse assessed as plasma insulin level at 1 mg/kg, po qd administered for 4 weeks (reference value: 3.6 +/- 0.2 ng/mL)", "assay_type": "functional"}, "Liver": {"test_system": "Liver", "test": "Metabolic stability in mouse liver microsomes", "assay_type": "ADME, Microsome"}, "[11]": {"target": "11-beta-hydroxysteroid dehydrogenase 1 (Homo sapiens, UniProt P28845)", "sequence (P28845 whole entry)": "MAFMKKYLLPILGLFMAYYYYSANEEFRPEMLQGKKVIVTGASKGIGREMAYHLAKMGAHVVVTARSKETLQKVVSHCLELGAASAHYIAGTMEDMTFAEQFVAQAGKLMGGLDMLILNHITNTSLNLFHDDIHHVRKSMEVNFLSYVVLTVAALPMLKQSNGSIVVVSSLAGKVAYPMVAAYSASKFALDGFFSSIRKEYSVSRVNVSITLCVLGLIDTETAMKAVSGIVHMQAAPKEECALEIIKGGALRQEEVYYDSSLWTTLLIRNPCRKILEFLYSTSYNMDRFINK", "test": "Inhibition of human recombinant 11beta-HSD1 by scintillation proximity assay"}, "Mus musculus [12]": {"test_system": "Mus musculus", "test": "Ex vivo inhibition of 11beta-HSD1 in C57Bl/6J mouse subcutaneous fat at 30 mg/kg, po after 16 hrs", "assay_type": "functional", "method_in_brief": "as §2"}, "[13]": {"test": "Induction of cytochrome P450 (unknown origin)", "assay_type": "ADME", "conditions": "human"}, "Mus musculus [14]": {"test_system": "Mus musculus", "test": "Antidiabetic activity in diet induced obese C57Bl/6J mouse assessed as plasma triglyceride level at 3 mg/kg, po qd administered for 4 weeks (reference value: 36.2 +/- 2.1 […])", "assay_type": "functional"}, "Liver microsomes [15]": {"test_system": "Liver microsomes", "test": "Metabolic stability in human liver microsomes", "assay_type": "ADME, Microsome"}, "Mus musculus [16]": {"test_system": "Mus musculus", "test": "Antidiabetic activity in diet induced obese C57Bl/6J mouse assessed as plasma insulin level at 10 mg/kg, po qd administered for 4 weeks (reference value: 3.6 +/- 0.2 ng/mL)", "assay_type": "functional"}, "[17]": {"target": "T1, 11-beta-hydroxysteroid dehydrogenase type 2 (Homo sapiens, UniProt P80365)", "T1 sequence (P80365 whole entry)": "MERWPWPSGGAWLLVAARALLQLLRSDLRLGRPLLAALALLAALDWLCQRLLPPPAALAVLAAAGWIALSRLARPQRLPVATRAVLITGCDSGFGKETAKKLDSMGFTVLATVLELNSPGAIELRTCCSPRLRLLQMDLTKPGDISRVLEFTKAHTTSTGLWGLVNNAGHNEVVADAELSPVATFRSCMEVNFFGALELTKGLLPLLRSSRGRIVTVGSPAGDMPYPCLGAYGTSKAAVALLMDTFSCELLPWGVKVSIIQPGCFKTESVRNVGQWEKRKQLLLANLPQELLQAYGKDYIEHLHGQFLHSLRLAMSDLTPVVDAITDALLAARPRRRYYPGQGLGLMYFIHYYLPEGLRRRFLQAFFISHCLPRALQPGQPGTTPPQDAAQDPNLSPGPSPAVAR", "test": "Inhibition of human 11beta-HSD2"}, "Mus musculus [18]": {"test_system": "Mus musculus", "test": "Antidiabetic activity in diet induced obese C57Bl/6J mouse assessed as plasma glucose level at 1 mg/kg, po qd administered for 4 weeks (reference value: 297 +/- 15 mg/dL)", "assay_type": "functional"}, "Hepatocyte": {"test_system": "Hepatocyte", "test": "Intrinsic clearance in human hepatocytes assessed per 10^-6 cells", "assay_type": "ADME, cell-based"}, "[19]": {"test": "Oral bioavailability in rat at 10 mg/kg", "assay_type": "ADME, organism-based", "conditions": "in vivo"}, "Mus musculus [20]": {"test_system": "Mus musculus", "test": "Ex vivo inhibition of 11beta-HSD1 in C57Bl/6J mouse liver at 30 mg/kg, po after 16 hrs", "assay_type": "functional", "method_in_brief": "as §2"}, "Mus musculus [21]": {"test_system": "Mus musculus", "test": "Antidiabetic activity in diet induced obese C57Bl/6J mouse assessed as plasma leptin level at 1 mg/kg, po qd administered for 4 weeks (reference value: 22.5 +/- 2.4 ng/mL)", "assay_type": "functional"}, "Mus musculus [22]": {"test_system": "Mus musculus", "test": "Toxicity in C57Bl/6J mouse assessed as effect on food intake at 1 to 10 mg/kg, po", "assay_type": "organism-based", "set-up": "dose 1-10 mg/kg, route oral", "conditions": "in vivo", "method_in_brief": "as §1"}, "[23]": {"test": "AUC (0 to infinity) in rat plasma at 10 mg/kg, po", "assay_type": "ADME, organism-based", "set-up": "time infinity, dose 10 mg/kg, route oral"}, "Mus musculus [24]": {"test_system": "Mus musculus", "test": "Antidiabetic activity in diet induced obese C57Bl/6J mouse assessed as plasma triglyceride level at 1 mg/kg, po qd administered for 4 weeks (reference value: 36.2 +/- 2.1 […])", "assay_type": "functional"}, "Mus musculus [25]": {"test_system": "Mus musculus", "test": "Antidiabetic activity in po dosed C57Bl/6J mouse assessed as reduction in plasma insulin level administered for 4 weeks", "assay_type": "functional, organism-based"}, "[26]": {"test": "Plasma clearance in rat at 3 mg/kg, iv and 10 mg/kg, po", "assay_type": "ADME, organism-based"}, "Mus musculus [27]": {"test_system": "Mus musculus", "test": "Ex vivo inhibition of 11beta-HSD1 in C57Bl/6J mouse liver at 3 mg/kg, po after 16 hrs", "assay_type": "functional", "method_in_brief": "as §2"}, "Mus musculus [28]": {"test_system": "Mus musculus", "test": "Antidiabetic activity in diet induced obese C57Bl/6J mouse assessed as plasma glucose level at 10 mg/kg, po qd administered for 4 weeks (reference value: 297 +/- 15 mg/dL)", "assay_type": "functional"}, "Mus musculus [29]": {"test_system": "Mus musculus", "test": "Antidiabetic activity in diet induced obese C57Bl/6J mouse assessed as liver triglyceride level at 10 mg/kg, po qd administered for 4 weeks (reference value: 210.5 +/- 15.4 mg/g)", "assay_type": "functional"}, "Mus musculus [30]": {"test_system": "Mus musculus", "test": "Inhibition of 11beta-HSD1 in mouse adipose tissue at 3 mg/kg, po after 7 hrs", "assay_type": "functional", "method_in_brief": "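Pharmacodynamic study in mice: single oral 3 mg/kg dose, with liver and fat 11β-HSD1 activity followed over 24 h post-dosing.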"}, "Mus musculus [31]": {"test_system": "Mus musculus", "test": "Hepatotoxicity in C57Bl/6J mouse assessed as alteration of liver function biomarkers at 1 to 10 mg/kg, po after 4 weeks", "assay_type": "toxicity, organism-based", "set-up": "dose 1-10 mg/kg, route oral", "conditions": "in vivo, 672 h"}, "[32]": {"target": "11-beta-hydroxysteroid dehydrogenase 1 (Rattus norvegicus, UniProt P16232)", "sequence (P16232 whole entry)": "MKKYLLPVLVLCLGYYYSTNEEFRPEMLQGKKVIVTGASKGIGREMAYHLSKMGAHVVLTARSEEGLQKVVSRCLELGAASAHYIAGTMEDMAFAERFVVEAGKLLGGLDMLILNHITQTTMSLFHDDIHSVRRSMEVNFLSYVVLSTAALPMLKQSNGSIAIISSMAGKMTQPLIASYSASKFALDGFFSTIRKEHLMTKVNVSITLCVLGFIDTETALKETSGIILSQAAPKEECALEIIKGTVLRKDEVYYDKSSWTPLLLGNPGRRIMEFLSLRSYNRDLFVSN", "test": "Inhibition of rat 11beta-HSD1"}}}
{"compound": "CC(C)(C)N1CCN(c2ccc(N3CCN(C(=O)N[C@H]4C5CC6CC4C[C@](C(N)=O)(C6)C5)c4ccccc43)nc2)CC1", "values": [{"measurement": "solubility", "setting": "[1]", "result": "> 2000", "unit": "µg/mL"}, {"measurement": "Papp", "setting": "[2]", "result": 0.3, "unit": "×10⁻⁶ cm/s"}, {"measurement": "Activity", "setting": "Mus musculus [3]", "result": "Non-toxic"}, {"measurement": "Cmax", "setting": "[4]", "result": 556, "unit": "ng/mL"}, {"measurement": "inhibition in vivo at 3 mg/kg", "setting": "Mus musculus [5]", "result": "> 50", "unit": "%"}, {"measurement": "IC50", "setting": "[6]", "result": 6, "unit": "nM"}, {"measurement": "IC50", "setting": "Cytochrome P450 3A4", "result": "> 50000", "unit": "nM"}, {"measurement": "Activity", "setting": "Mus musculus [7]", "result": "Non-toxic"}, {"measurement": "Stability", "setting": "Liver microsomes [8]", "result": 15, "unit": "%"}, {"measurement": "Activity", "setting": "Xenopus laevis", "result": "Non-toxic"}, {"measurement": "Activity", "setting": "Mus musculus [9]", "result": 123.6, "unit": "mg/dL"}, {"measurement": "Activity", "setting": "Mus musculus [10]", "result": 2.8, "unit": "ng/mL"}, {"measurement": "Stability", "setting": "Liver", "result": 13, "unit": "%"}, {"measurement": "IC50", "setting": "[11]", "result": 4, "unit": "nM"}, {"measurement": "inhibition in vivo at 30 mg/kg", "setting": "Mus musculus [12]", "result": 60, "unit": "%"}, {"measurement": "Activity", "setting": "[13]", "result": "Not Active"}, {"measurement": "Activity", "setting": "Mus musculus [14]", "result": 38.4, "unit": "mg/mL"}, {"measurement": "Stability", "setting": "Liver microsomes [15]", "result": 2, "unit": "%"}, {"measurement": "Activity", "setting": "Mus musculus [16]", "result": 1.9, "unit": "ng/mL"}, {"measurement": "IC50", "setting": "[17]", "result": 4000, "unit": "nM"}, {"measurement": "Activity", "setting": "Mus musculus [18]", "result": 263, "unit": "mg/dL"}, {"measurement": "CLH", "setting": "Hepatocyte", "result": 0.035, "unit": "mL/h"}, {"measurement": "bioavailability", "setting": "[19]", "result": 25, "unit": "%"}, {"measurement": "inhibition in vivo at 30 mg/kg", "setting": "Mus musculus [20]", "result": 72, "unit": "%"}, {"measurement": "Activity", "setting": "Mus musculus [21]", "result": 14.9, "unit": "ng/mL"}, {"measurement": "Activity", "setting": "Mus musculus [22]", "result": "Non-toxic"}, {"measurement": "AUC(0-inf)", "setting": "[23]", "result": 580, "unit": "ng·h/mL"}, {"measurement": "Activity", "setting": "Mus musculus [24]", "result": 33.8, "unit": "mg/mL"}, {"measurement": "Activity", "setting": "Mus musculus [25]", "result": "Dose-dependent effect"}, {"measurement": "clearance", "setting": "[26]", "result": 86.7, "unit": "mL/min/kg"}, {"measurement": "inhibition in vivo at 3 mg/kg", "setting": "Mus musculus [27]", "result": "> 50", "unit": "%"}, {"measurement": "Activity", "setting": "Mus musculus [28]", "result": 224.6, "unit": "mg/dL"}, {"measurement": "Activity", "setting": "Mus musculus [29]", "result": 129.1, "unit": "mg/g"}, {"measurement": "inhibition in vivo at 3 mg/kg", "setting": "Mus musculus [30]", "result": "> 90", "unit": "%"}, {"measurement": "Activity", "setting": "Mus musculus [31]", "result": "Non-toxic"}, {"measurement": "IC50", "setting": "[32]", "result": 7, "unit": "nM"}]}
